From ChEMBL document CHEMBL4257443, “The discovery of a potent Nav1.3 inhibitor with good oral pharmacokinetics” (Medchemcomm, 2017)
≈ marks a conversion by molar mass, not a printed value. Calls of active or inactive are those of the source. No cut-off for these calls is given here.

Tests used:
[1] = target: Sodium channel protein type 3 subunit alpha (Homo sapiens, UniProt Q9NY46); test: Inhibition of human NaV1.3 expressed in HEK cells by electrophysiological method; type: cell-based
[2] = Lipophilicity, log D of the compound; type: physicochemical; conditions: octanol/water
Rattus norvegicus [3] = test: Antipain activity in tibial nerve transection surgery model of rat assessed as reduction of mechanical punctate stimuli evoked activity at 9 to 18 mg/kg administered as iv bolus dose measured every 15 mins for 30 mins; type: functional, organism-based
In short: (§1)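 Rats given tibial nerve transection 2 to 3 weeks before recording. Anaesthesia with isoflurane (5% in O2) in a stereotaxic frame, body temperature held at 37 °C, and laminectomy to expose spinal segments L4-5. After stable baseline responses, compound given as IV bolus; evoked activity assessed every 15 min for up to 30 min per dose. Randomised, blinded dosing. Dry blood spots taken for plasma exposure.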

Rattus norvegicus [4] = test: Antipain activity in tibial nerve transection surgery model of rat assessed as reduction of heat evoked activity at 9 to 18 mg/kg administered as iv bolus dose measured every 15 mins for 30 mins; type: functional, organism-based; in short: as §1
Rattus norvegicus [5] = test: Antipain activity in tibial nerve transection surgery model of rat assessed as reduction of noxious pinch evoked activity at 9 to 18 mg/kg administered as iv bolus dose measured every 15 mins for 30 mins; type: functional, organism-based; in short: as §1
Rattus norvegicus [6] = test: Antipain activity in tibial nerve transection surgery model of rat assessed as reduction of innocuous brush evoked activity at 9 to 18 mg/kg administered as iv bolus dose measured every 15 mins for 30 mins; type: functional, organism-based; in short: as §1
[7] = Dissociation constant, pKa of compound; type: physicochemical
CYP2C9 = CYP2C9 (Homo sapiens, UniProt P11712); test: Inhibition of CYP2C9 (unknown origin) at 3 uM by high throughput assay relative to control; type: ADME
Chain of CYP2C9 (P11712 whole entry): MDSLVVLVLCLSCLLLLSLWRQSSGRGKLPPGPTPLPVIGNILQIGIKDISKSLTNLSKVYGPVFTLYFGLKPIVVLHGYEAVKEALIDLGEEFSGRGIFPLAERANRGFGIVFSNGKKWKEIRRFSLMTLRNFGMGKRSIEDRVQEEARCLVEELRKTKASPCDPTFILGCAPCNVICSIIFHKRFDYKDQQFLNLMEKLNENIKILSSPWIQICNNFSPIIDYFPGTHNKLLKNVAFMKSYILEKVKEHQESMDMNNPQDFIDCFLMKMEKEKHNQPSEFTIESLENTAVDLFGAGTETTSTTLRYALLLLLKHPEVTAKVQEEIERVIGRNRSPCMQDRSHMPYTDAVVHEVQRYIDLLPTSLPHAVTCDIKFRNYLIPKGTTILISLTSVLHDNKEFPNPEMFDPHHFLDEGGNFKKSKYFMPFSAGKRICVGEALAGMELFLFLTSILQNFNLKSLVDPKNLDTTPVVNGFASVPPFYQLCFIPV

[8] = Volume of distribution in rat; type: ADME, organism-based; conditions: in vivo
CYP3A4 = CYP3A4 (Homo sapiens, UniProt P08684); test: Inhibition of CYP3A4 (unknown origin) at 3 uM by high throughput assay relative to control; type: ADME
Chain of CYP3A4 (P08684 whole entry): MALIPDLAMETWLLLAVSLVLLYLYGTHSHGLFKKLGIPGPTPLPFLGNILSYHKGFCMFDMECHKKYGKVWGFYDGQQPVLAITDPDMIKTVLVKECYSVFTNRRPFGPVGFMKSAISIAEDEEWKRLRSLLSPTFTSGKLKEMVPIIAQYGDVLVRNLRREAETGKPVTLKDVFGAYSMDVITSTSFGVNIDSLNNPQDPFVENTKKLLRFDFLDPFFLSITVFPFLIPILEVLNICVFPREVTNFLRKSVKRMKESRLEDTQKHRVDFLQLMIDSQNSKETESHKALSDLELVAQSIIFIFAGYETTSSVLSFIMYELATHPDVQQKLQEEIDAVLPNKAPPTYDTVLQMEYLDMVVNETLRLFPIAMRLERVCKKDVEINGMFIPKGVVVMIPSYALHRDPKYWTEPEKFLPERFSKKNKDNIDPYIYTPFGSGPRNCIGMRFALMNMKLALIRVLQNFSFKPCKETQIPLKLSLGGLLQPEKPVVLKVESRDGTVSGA

MDR1 = test: Efflux ratio of permeability across basolateral to apical over apical to basolateral side in RRCK cells expressing MDR1; type: ADME, cell-based, Canis lupus familiaris, MDCKII-LE; conditions: dog, MDCK-MDR1
[9] = target: Sodium channel protein type 5 subunit alpha (Homo sapiens, UniProt Q14524); test: Inhibition of human NaV1.5
[10] = Aqueous solubility of compound; type: physicochemical; conditions: buffer
[11] = target: Sodium channel protein type 8 subunit alpha (Homo sapiens, UniProt Q9UQD0); test: Inhibition of human NaV1.6
Chain of Sodium channel protein type 8 subunit alpha (Q9UQD0 whole entry): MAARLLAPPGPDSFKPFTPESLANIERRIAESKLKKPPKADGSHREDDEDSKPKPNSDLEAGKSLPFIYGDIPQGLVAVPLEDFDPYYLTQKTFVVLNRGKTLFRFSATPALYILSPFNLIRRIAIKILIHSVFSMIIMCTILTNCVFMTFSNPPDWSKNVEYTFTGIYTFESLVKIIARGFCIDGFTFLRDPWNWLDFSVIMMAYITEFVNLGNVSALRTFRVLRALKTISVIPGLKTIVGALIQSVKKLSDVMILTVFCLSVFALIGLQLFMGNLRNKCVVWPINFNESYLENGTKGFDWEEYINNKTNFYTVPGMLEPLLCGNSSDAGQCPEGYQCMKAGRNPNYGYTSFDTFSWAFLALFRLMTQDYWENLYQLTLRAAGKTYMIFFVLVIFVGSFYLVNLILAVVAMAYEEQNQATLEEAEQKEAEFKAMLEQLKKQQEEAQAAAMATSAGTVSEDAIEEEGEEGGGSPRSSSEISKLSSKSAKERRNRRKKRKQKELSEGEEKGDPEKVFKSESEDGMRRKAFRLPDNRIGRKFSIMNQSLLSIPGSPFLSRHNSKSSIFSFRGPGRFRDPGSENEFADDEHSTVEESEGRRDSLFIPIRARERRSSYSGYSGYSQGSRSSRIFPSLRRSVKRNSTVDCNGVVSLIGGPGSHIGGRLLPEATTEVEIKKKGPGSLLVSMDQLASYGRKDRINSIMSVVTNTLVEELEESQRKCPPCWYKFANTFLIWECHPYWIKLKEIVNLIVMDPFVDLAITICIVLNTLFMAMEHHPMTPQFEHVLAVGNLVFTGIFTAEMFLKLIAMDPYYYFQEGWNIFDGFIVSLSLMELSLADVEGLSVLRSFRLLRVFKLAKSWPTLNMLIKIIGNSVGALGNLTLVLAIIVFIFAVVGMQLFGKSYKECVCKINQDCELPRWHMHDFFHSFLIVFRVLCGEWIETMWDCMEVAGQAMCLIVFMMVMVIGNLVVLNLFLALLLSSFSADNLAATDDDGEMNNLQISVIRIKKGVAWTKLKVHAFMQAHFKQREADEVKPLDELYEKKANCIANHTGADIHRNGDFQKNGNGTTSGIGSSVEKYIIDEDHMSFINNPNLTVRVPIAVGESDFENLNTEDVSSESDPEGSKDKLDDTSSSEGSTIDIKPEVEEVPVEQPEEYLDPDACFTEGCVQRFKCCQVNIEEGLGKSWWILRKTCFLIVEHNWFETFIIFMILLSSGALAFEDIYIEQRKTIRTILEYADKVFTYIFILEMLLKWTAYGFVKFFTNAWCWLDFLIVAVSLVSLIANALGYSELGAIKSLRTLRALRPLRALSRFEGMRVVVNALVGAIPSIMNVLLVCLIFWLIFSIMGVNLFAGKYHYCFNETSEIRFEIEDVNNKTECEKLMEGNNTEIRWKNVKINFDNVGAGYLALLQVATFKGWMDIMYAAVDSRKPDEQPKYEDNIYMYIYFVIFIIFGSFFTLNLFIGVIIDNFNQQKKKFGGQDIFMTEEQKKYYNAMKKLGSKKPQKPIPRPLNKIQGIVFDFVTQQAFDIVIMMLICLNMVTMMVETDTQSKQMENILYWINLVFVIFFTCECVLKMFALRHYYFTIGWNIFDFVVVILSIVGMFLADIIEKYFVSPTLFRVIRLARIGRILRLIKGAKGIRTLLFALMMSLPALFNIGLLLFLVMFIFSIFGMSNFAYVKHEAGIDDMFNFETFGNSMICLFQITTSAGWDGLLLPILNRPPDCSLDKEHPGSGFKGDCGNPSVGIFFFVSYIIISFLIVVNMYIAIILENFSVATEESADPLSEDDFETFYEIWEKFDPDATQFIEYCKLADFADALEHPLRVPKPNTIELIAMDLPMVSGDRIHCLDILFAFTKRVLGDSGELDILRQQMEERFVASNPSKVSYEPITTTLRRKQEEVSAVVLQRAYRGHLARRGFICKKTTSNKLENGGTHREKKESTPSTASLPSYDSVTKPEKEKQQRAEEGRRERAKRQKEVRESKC

[12] = Clearance in rat; type: ADME, organism-based; conditions: in vivo
[13] = target: Sodium channel protein type 9 subunit alpha (Homo sapiens, UniProt Q15858); test: Inhibition of human NaV1.7
[14] = target: Sodium channel protein type 2 subunit alpha (Homo sapiens, UniProt Q99250); test: Inhibition of human NaV1.2
[15] = Clearance in human liver microsomes; type: ADME, microsome; conditions: read-out: CLH
[16] = Oral bioavailability in rat; type: ADME, organism-based; conditions: in vivo
[17] = target: Voltage-gated inwardly rectifying potassium channel KCNH2 (Homo sapiens, UniProt Q12809); test: Inhibition of human ERG
[18] = target: Sodium channel protein type 1 subunit alpha (Homo sapiens, UniProt P35498); test: Inhibition of human NaV1.1
[19] = target: Sodium channel protein type 10 subunit alpha (Homo sapiens, UniProt Q9Y5Y9); test: Inhibition of human NaV1.8
Chain of Sodium channel protein type 10 subunit alpha (Q9Y5Y9 whole entry): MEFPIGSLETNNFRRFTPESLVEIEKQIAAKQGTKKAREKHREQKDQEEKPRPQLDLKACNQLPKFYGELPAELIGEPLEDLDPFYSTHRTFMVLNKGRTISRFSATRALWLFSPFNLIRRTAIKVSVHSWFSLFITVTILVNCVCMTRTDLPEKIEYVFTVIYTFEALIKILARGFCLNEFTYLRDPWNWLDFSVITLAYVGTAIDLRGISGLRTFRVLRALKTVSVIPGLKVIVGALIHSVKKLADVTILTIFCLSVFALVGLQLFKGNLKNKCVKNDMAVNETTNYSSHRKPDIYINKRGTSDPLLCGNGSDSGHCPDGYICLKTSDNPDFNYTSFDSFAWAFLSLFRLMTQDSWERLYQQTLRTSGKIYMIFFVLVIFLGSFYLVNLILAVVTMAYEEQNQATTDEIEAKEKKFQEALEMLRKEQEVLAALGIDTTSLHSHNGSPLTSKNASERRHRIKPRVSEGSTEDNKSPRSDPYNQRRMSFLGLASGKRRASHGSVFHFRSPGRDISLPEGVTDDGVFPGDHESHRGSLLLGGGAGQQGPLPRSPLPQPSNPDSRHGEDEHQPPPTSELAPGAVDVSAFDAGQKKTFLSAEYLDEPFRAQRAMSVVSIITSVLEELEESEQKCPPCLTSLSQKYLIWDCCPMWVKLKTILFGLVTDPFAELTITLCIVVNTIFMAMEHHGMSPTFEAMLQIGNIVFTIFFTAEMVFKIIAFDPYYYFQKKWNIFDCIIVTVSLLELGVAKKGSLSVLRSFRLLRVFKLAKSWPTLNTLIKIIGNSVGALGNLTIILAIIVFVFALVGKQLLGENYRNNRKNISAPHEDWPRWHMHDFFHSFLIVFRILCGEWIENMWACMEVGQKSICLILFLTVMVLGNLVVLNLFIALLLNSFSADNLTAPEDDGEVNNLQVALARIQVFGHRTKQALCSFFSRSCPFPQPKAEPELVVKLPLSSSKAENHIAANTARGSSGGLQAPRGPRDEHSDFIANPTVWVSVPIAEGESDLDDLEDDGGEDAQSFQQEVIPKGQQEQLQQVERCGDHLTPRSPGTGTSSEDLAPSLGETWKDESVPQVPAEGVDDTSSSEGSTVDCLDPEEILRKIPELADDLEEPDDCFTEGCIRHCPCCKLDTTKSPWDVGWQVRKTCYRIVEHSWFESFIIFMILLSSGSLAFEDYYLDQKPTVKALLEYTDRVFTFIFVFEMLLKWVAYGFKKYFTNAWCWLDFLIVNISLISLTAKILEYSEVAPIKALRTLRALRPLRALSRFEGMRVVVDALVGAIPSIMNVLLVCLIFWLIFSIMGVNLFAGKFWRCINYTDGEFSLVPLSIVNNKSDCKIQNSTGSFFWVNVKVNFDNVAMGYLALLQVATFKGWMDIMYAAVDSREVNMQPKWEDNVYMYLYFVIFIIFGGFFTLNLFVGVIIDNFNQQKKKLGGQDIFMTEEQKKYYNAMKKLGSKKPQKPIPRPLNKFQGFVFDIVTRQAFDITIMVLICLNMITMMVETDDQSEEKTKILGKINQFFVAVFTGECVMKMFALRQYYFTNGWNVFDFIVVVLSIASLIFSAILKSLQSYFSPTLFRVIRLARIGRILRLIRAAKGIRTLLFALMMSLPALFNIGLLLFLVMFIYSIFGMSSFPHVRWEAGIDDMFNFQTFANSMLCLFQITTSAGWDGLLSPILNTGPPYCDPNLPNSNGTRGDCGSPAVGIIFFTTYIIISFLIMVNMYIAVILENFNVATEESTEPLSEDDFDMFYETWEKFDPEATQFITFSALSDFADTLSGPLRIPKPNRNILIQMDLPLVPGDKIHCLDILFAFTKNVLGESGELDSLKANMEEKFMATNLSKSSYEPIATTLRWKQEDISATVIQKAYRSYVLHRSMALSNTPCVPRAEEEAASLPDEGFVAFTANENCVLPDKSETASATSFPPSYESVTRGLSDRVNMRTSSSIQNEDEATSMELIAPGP

[20] = target: Sodium channel protein type 4 subunit alpha (Homo sapiens, UniProt P35499); test: Inhibition of human NaV1.4
[21] = target: Sodium channel protein type 3 subunit alpha (Rattus norvegicus, UniProt P08104); test: Inhibition of rat NaV1.3 by electrophysiological method
[22] = target: Sodium channel protein type 9 subunit alpha (Rattus norvegicus, UniProt O08562); test: Inhibition of rat NaV1.7
[23] = Protein binding in dog plasma; type: ADME, cell-free, Canis lupus familiaris; conditions: read-out: PPB
[24] = Ratio of drug level in cynomolgus monkey treated with (2-(4-(3-chloro-4-(trifluoromethoxy)benzylcarbamoyl)-2-fluorophenylsulfonylimino)thiazol-3(2H)-yl)methyl dihydrogen phosphate at 30 mg/kg to IC50 for cynomolgus monkey NaV1.3; type: ADME, organism-based, Macaca fascicularis; conditions: in vivo
[25] = Protein binding in human plasma by equilibrium dialysis method; type: ADME, cell-free; conditions: read-out: PPB (converted)
In short: (§2)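 Plasma protein binding measured by equilibrium dialysis.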

Tibial nerve [26] = test: Effect on heat evoked afferent firing in rat skin-tibial nerve at 0.01 to 1 uM; type: functional, tissue-based
In short: (§3)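 Compound was applied to the isolated skin-tibial nerve preparation at 0.01, 0.03, 0.1, 0.3 and 1 µM. Heat-evoked afferent firing and ongoing nerve activity were recorded.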

Rattus norvegicus [27] = test: Toxicity in rat assessed as decrease in heart rate at 100 to 500 mg/kg, po; type: organism-based; conditions: in vivo
[28] = Ratio of drug level in tibial nerve transection surgery model of rat treated with (2-(4-(3-chloro-4-(trifluoromethoxy)benzylcarbamoyl)-2-fluorophenylsulfonylimino)thiazol-3(2H)-yl)methyl dihydrogen phosphate at 3 to 10 mg/kg administered as iv bolus dose to IC50 for rat NaV1.3; type: ADME, organism-based; conditions: in vivo
Tibial nerve [29] = test: Effect on ongoing nerve activity in rat skin-tibial nerve at 0.01 to 1 uM; type: functional, tissue-based; in short: as §3
Rattus norvegicus [30] = test: Toxicity in rat assessed as decrease in core body temperature at 100 to 500 mg/kg, po; type: organism-based; conditions: in vivo
[31] = Protein binding in rat plasma by equilibrium dialysis method; type: ADME, cell-free; conditions: read-out: PPB (converted); in short: as §2
Rattus norvegicus [32] = test: Toxicity in rat assessed as increase in blood pressure at 100 to 500 mg/kg, po; type: organism-based; conditions: in vivo
[33] = Ratio of drug level in rat at 100 mg/kg, po to IC50 for rat NaV1.3; type: ADME, organism-based; conditions: in vivo

SMILES: O=C(NCc1ccc(C(F)(F)F)cc1)c1ccc(S(=O)(=O)Nc2nccs2)cc1
- IC50 [1]: 147 nM
- logD [2]: 2.5

SMILES: O=C(NCc1ccc(OC(F)(F)F)c(Cl)c1)c1ccc(S(=O)(=O)Nc2nccs2)cc1
- IC50 [1]: 20 nM
- logD [2]: 3.1

SMILES: O=C(COc1ccc(F)cc1)N1CCc2cc(S(=O)(=O)Nc3ncns3)ccc21
- IC50 [1]: 1270 nM
- logD [2]: 0.4

SMILES: O=S(=O)(Nc1nccs1)c1ccc(S(=O)(=O)N2CCC[C@@H]2CNc2ncnc3[nH]ccc23)cc1F
- IC50 [1]: > 3000 nM

SMILES: O=S(=O)(Nc1nccs1)c1ccc(S(=O)(=O)N2CC[C@H](Oc3c(Cl)cccc3Cl)C2)cc1F
- IC50 [1]: 945 nM
- logD [2]: 2.6

SMILES: O=C(NCc1ccccc1)c1ccc(S(=O)(=O)Nc2nccs2)cc1
- IC50 [1]: 4450 nM

SMILES: CC(C)C[C@H](CN)CC(=O)O
- Activity (Rattus norvegicus [3]): Active
- Activity (Rattus norvegicus [4]): Active
- Activity (Rattus norvegicus [5]): Active
- Activity (Rattus norvegicus [6]): Active

SMILES: O=S(=O)(Nc1ncns1)c1ccc(Oc2ccc(OC(F)(F)F)c(Cl)c2)cc1
- IC50 [1]: 296 nM
- logD [2]: 2.5

SMILES: O=C(c1ccc(OC(F)(F)F)c(Cl)c1)N1CC(OCc2ccc(S(=O)(=O)Nc3ncns3)cc2)C1
- IC50 [1]: 237 nM
- logD [2]: 1.3

SMILES: O=C(NCc1ccc(OC(F)(F)F)cc1)c1ccc(S(=O)(=O)Nc2nccs2)cc1
- IC50 [1]: 197 nM
- logD [2]: 2.6

SMILES: O=C(Cc1ccccc1)Nc1ccc(S(=O)(=O)Nc2nccs2)cc1
- IC50 [1]: 3790 nM

SMILES: O=S(=O)(CCc1ccc(C(F)(F)F)cc1)c1ccc(S(=O)(=O)Nc2nccs2)cc1
- IC50 [1]: 155 nM

SMILES: O=C(c1ccc(S(=O)(=O)Nc2ncns2)c(F)c1)N1CCC(c2ccnc(C(F)(F)F)n2)CC1
- IC50 [1]: 6680 nM

SMILES: O=S(=O)(Nc1nccs1)c1ccc(S(=O)(=O)N2CCC(c3cccc(C(F)(F)F)n3)CC2)cc1F
- IC50 [1]: 1640 nM

SMILES: O=S(=O)(Nc1nccs1)c1ccc(S(=O)(=O)N2CC[C@H](Oc3ccc(C(F)(F)F)cn3)C2)cc1F
- IC50 [1]: 851 nM

SMILES: O=S(=O)(Nc1nccs1)c1ccc(-c2nnc(Cc3ccc(Cl)c(Cl)c3)[nH]2)cc1
- IC50 [1]: 45 nM

SMILES: O=C(NCc1ccc(OC(F)(F)F)c(Cl)c1)c1ccc(S(=O)(=O)Nc2ncc(F)cn2)c(F)c1
- IC50 [1]: 993 nM
- logD [2]: 2.1

SMILES: O=S(=O)(NCc1ccc(C(F)(F)F)cc1)c1ccc(S(=O)(=O)Nc2nccs2)cc1
- IC50 [1]: 160 nM

SMILES: CN(Cc1ccc(OC(F)(F)F)c(Cl)c1)C(=O)c1ccc(S(=O)(=O)Nc2ncns2)c(F)c1
- IC50 [1]: 522 nM
- logD [2]: 1.3

SMILES: O=C(NCc1ccc(OC(F)(F)F)c(Cl)c1)c1ccc(S(=O)(=O)Nc2cncnc2)c(F)c1
- pKa [7]: 4.6
- IC50 [1]: > 3000 nM
- logD [2]: 2

SMILES: O=C(NCc1ccc(OC(F)(F)F)c(Cl)c1)c1ccc(S(=O)(=O)Nc2ncns2)c(F)c1
- inhibition at 3 µM (CYP2C9): 88%
- Vd [8]: 0.1 L/kg
- inhibition at 3 µM (CYP3A4): 88%
- pKa [7]: 3.3
- IC50 [1]: 13 nM
- efflux ratio (MDR1): 1
- IC50 [9]: 4.87 µM
- solubility [10]: 369 µg/mL (≈ 722 µM)
- IC50 [11]: 2100 nM
- clearance [12]: 4.4 mL/min/kg
- IC50 [13]: 1800 nM
- IC50 [14]: 920 nM
- microsomal CLint [15]: < 8 µL/min/mg
- logD [2]: 2.1
- bioavailability [16]: 4%
- IC50 [17]: > 100 µM
- IC50 [18]: 12 nM
- IC50 [19]: 11.3 µM

SMILES: O=S(=O)(Nc1nccs1)c1ccc(-c2nnc(Cc3ccc(C(F)(F)F)cc3)[nH]2)cc1
- IC50 [1]: 124 nM

SMILES: O=C(NCc1ccc(OC(F)(F)F)c(Cl)c1)c1ccc(S(=O)(=O)Nc2cccnn2)c(F)c1
- IC50 [1]: 1790 nM
- logD [2]: 2.4

SMILES: O=C(c1ccc(S(=O)(=O)Nc2ncns2)c(F)c1)N1CCC(c2noc(-c3ccccc3C(F)(F)F)n2)CC1
- IC50 [1]: 1950 nM

SMILES: O=S(=O)(Nc1nccs1)c1ccc(S(=O)(=O)N2CCCCC2c2cc(-c3ccccc3)[nH]n2)cc1F (configuration not stated)
- IC50 [1]: 1830 nM

SMILES: O=C(NCc1ccc(OC(F)(F)F)c(Cl)c1)c1ccc(S(=O)(=O)Nc2ncccn2)c(F)c1
- IC50 [1]: 374 nM
- logD [2]: 1.8

SMILES: O=C(COc1ccc(F)cc1)N1CCc2cc(S(=O)(=O)Nc3nccs3)ccc21
- IC50 [1]: 2510 nM
- logD [2]: 1.8

SMILES: O=S(=O)(Nc1nccs1)c1ccc(S(=O)(=O)N2CC(Oc3ccccc3)C2)cc1F
- IC50 [1]: 959 nM
- logD [2]: 1.4

SMILES: O=C(Nc1ccc(S(=O)(=O)Nc2nccs2)cc1)C(c1ccccc1)c1ccccc1
- inhibition at 3 µM (CYP2C9): 79%
- IC50 [1]: 17 nM
- efflux ratio (MDR1): 30
- IC50 [20]: 10 µM
- IC50 [9]: 9.2 µM
- solubility [10]: 268 µg/mL (≈ 596 µM)
- IC50 [11]: 10300 nM
- IC50 [21]: 6 nM
- IC50 [13]: 5200 nM
- IC50 [14]: 393 nM
- microsomal CLint [15]: 15 µL/min/mg
- logD [2]: 3.3
- IC50 [18]: 32 nM
- IC50 [19]: 3 µM
- IC50 [22]: 68 nM

SMILES: O=C(NCc1ccc(OC(F)(F)F)c(Cl)c1)c1ccc(S(=O)(=O)Nc2nccs2)c(F)c1
- inhibition at 3 µM (CYP2C9): 66%
- fraction unbound [23]: < 0.002
- Ratio [24]: 62
- Vd [8]: 1.1 L/kg
- inhibition at 3 µM (CYP3A4): 66%
- pKa [7]: 6.4
- IC50 [1]: 11 nM
- efflux ratio (MDR1): 3.5
- fraction unbound [25]: 0.002
- IC50 [9]: 15.8 µM
- solubility [10]: 12 µg/mL (≈ 23.5 µM)
- IC50 [11]: 1050 nM
- clearance [12]: 3.9 mL/min/kg
- Activity (Tibial nerve [26]): inactive
- Activity (Rattus norvegicus [27]): Toxic
- IC50 [13]: 289 nM
- IC50 [14]: 429 nM
- Ratio [28]: <= 15
- Activity (Tibial nerve [29]): inactive
- microsomal CLint [15]: < 8 µL/min/mg
- logD [2]: 3.3
- Activity (Rattus norvegicus [30]): Toxic
- bioavailability [16]: 58%
- IC50 [17]: 17.7 µM
- fraction unbound [31]: 0.002
- Activity (Rattus norvegicus [32]): Toxic
- IC50 [18]: 20 nM
- Ratio [33]: 12
- IC50 [19]: 12.4 µM
